According to ChEMBL document CHEMBL1158168, “Condensed bridgehead nitrogen heterocyclic system: synthesis and pharmacological activities of 1,2,4-triazolo-[3,4-b]-1,3,4-thiadiazole derivatives of ibuprofen and biphenyl-4-yloxy acetic acid” (Eur J Med Chem, 2008):
In brackets after ≈: the same amount, converted by molar mass. Activity calls are given as the source filed them. The rule behind the calls is not given here.

Key:
[1] = test system: Staphylococcus aureus; test: Antibacterial activity against Staphylococcus aureus ATCC 19433 by cup plate method; format: functional
Procedure, shortened: (§1)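 Cup-plate diffusion on nutrient agar, with compounds dissolved in DMF. Compounds were tested at 200, 100, 50 and 25; those inhibiting at 25 were also tested at 12.5 and 6.25. MIC is the lowest concentration preventing visible growth on the plate.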

[2] = test system: Candida albicans; test: Antimicrobial activity against Candida albicans ATCC 2091 by cup plate method; format: functional
Procedure, shortened: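 Candida albicans grown on Sabouraud dextrose medium and tested by cup-plate diffusion, with compounds dissolved in DMF. Compounds were tested at 200, 100, 50 and 25; those inhibiting at 25 were also tested at 12.5 and 6.25. MIC is the lowest concentration preventing visible growth.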

[3] = test system: Escherichia coli; test: Antibacterial activity against sEscherichia coli ATCC 25922 by cup plate method; format: functional; procedure, shortened: as §1
[4] = test system: Rattus norvegicus; test: Antiinflammatory activity in Wistar albino rat assessed as inhibition of carrageenan-induced paw edema administered at equimolar oral dose relative to 70 mg/kg ibuprofen measured 4 hrs after carrageenan challenge; format: functional
Procedure, shortened: (§2)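 Wistar rats of either sex (180-200 g), six per group, dosed orally in a 0.5% CMC vehicle. One hour later, 0.1 mL of […] in 0.9% NaCl was injected sub-plantar into the right hind paw. Paw volume was read by plethysmometer before and 4 h after carrageenan, and percent inhibition was calculated.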

[5] = test system: Rattus norvegicus; test: Antiinflammatory activity in Wistar albino rat assessed as inhibition of carrageenan-induced paw edema administered at equimolar oral dose relative to 10 mg/kg fluribiprofen measured 4 hrs after carrageenan challenge; format: functional; procedure, shortened: as §2
[6] = test system: Rattus norvegicus; test: Gastrointestinal toxicity in rat assessed as gastric mucosal damage severity index administered at equimolar oral dose relative to 30 mg/kg fluribiprofen; format: organism-based, Gastric mucosa; parameters: dose 30 mg/kg, route oral; conditions: in vivo
Procedure, shortened: (§3)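 Rats, six per group, were fasted 24 h with water allowed, then dosed orally in a 0.5% CMC vehicle. They were fed normally for 17 h and then sacrificed. Stomachs were opened along the greater curvature and mucosal lesions scored under a magnifier (0.5 redness to 3.0 for more than 5 ulcers). Severity index is the mean group score minus the control mean.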

[7] = test system: Rattus norvegicus; test: Hepatotoxicity in po dosed Wistar albino rat assessed as serum glutamate oxaloacetate transaminase activity after 7 days; format: toxicity, organism-based; conditions: in vivo, 168 h
[8] = test system: Rattus norvegicus; test: Hepatotoxicity in po dosed Wistar albino rat assessed as alkaline phosphatase activity after 7 days; format: toxicity, organism-based; conditions: in vivo, 168 h
[9] = test system: Rattus norvegicus; test: Hepatotoxicity in po dosed Wistar albino rat assessed as total protein content after 7 days; format: toxicity, organism-based; conditions: in vivo, 168 h
[10] = test system: Rattus norvegicus; test: Hepatotoxicity in po dosed Wistar albino rat assessed as hepatocyte necrosis after 7 days; format: toxicity, organism-based; conditions: hepatocytes, 168 h
[11] = test system: Rattus norvegicus; test: Hepatotoxicity in po dosed Wistar albino rat assessed as total albumin content after 7 days; format: toxicity, organism-based; conditions: in vivo, 168 h
[12] = test system: Rattus norvegicus; test: Hepatotoxicity in po dosed Wistar albino rat assessed as serum glutamate pyruvate transaminase activity after 7 days; format: toxicity, organism-based; conditions: in vivo, 168 h
[13] = test system: Rattus norvegicus; test: Inhibition of lipid peroxidation in rat assessed as malondialdehyde level per 100 mg of tissue administered at equimolar oral dose relative to 210 mg/kg ibuprofen; format: functional
Procedure, shortened: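 Gastric mucosa was scraped from the stomachs after ulcer scoring. 100 mg was homogenized in ice-cold 1.15% KCl and reacted with SDS, acetate buffer (pH 3.5) and 0.8% TBA at 95 °C for 60 min. The product was extracted into n-butanol/pyridine (15:1) and absorbance read at 532 nm. MDA was calculated using ε 1.56 × 10⁵ M⁻¹cm⁻¹ and expressed per 100 mg tissue.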

[14] = test system: Rattus norvegicus; test: Gastrointestinal toxicity in rat assessed as gastric mucosal damage severity index administered at equimolar oral dose relative to 210 mg/kg ibuprofen; format: organism-based, Gastric mucosa; parameters: dose 210 mg/kg, route oral; conditions: in vivo; procedure, shortened: as §3

| SMILES | MIC [1] [µg/mL] | MIC [2] [µg/mL] | MIC [3] [µg/mL] | inhibition in vivo [4] [%] | inhibition in vivo [5] [%] | also measured |
| --- | --- | --- | --- | --- | --- | --- |
| CC(C)Cc1ccc(C(C)c2nnc3sc(Cc4ccccc4Nc4c(Cl)cccc4Cl)nn23)cc1 (stereo not drawn) | 50 (≈ 93.2 µM) | 200 (≈ 373 µM) | 200 (≈ 373 µM) | 18.2 |  |  |
| CC1COc2c(N3CCN(C)CC3)c(F)cc3c(=O)c(C(=O)O)cn1c23 (stereo not drawn) [OFLOXACIN] | 6.25 (≈ 17.3 µM) |  | 6.25 (≈ 17.3 µM) |  |  |  |
| CC(C)Cc1ccc(C(C)c2nnc3sc(Nc4ccc(F)cc4)nn23)cc1 (stereo not drawn) | 200 (≈ 506 µM) | 200 (≈ 506 µM) | 200 (≈ 506 µM) | 28 |  |  |
| CCCCNc1nn2c(COc3ccc(-c4ccccc4)cc3)nnc2s1 |  | 25 (≈ 65.9 µM) | 100 (≈ 264 µM) |  | 65.9 | Activity [1]: inactive |
| CC(=O)N1CCN(c2ccc(OCC3COC(Cn4ccnc4)(c4ccc(Cl)cc4Cl)O3)cc2)CC1 (stereo not drawn) [KETOCONAZOLE] |  | 6.25 (≈ 11.8 µM) |  |  |  |  |
| Cc1ccc(Nc2nn3c(COc4ccc(-c5ccccc5)cc4)nnc3s2)c(C)c1 |  | 100 (≈ 234 µM) | 50 (≈ 117 µM) |  | 39.4 | Activity [1]: inactive |
| Cc1ccc(Nc2nn3c(C(C)c4ccc(CC(C)C)cc4)nnc3s2)c(C)c1 (stereo not drawn) | 200 (≈ 493 µM) | 200 (≈ 493 µM) | 50 (≈ 123 µM) | 53 |  |  |

Continued, in another order:

| MIC [1] [µg/mL] | MIC [2] [µg/mL] | MIC [3] [µg/mL] | SMILES | inhibition in vivo [4] [%] | inhibition in vivo [5] [%] | also measured |
| --- | --- | --- | --- | --- | --- | --- |
| 25 (≈ 51.7 µM) | 50 (≈ 103 µM) | 50 (≈ 103 µM) | Clc1ccc(OCc2nn3c(COc4ccc(-c5ccccc5)cc4)nnc3s2)c(Cl)c1 |  | 50.8 |  |
| 200 (≈ 433 µM) | 100 (≈ 217 µM) | 25 (≈ 54.2 µM) | CC(C)Cc1ccc(C(C)c2nnc3sc(COc4ccc(Cl)cc4Cl)nn23)cc1 (stereo not drawn) | 38.6 |  |  |
|  |  | 25 (≈ 59.9 µM) | Fc1ccc(Nc2nn3c(COc4ccc(-c5ccccc5)cc4)nnc3s2)cc1 |  | 78.2 | Activity [1]: inactive; UI [6]: 0.666; Activity [7]: 137 U/ml; Activity [2]: inactive; Activity [8]: 17.07 U/ml; Activity [9]: 0.9 g/dL; Activity [10]: Non-toxic; Activity [11]: 0.71 g/dL; Activity [12]: 26.5 U/ml |
| 100 (≈ 265 µM) |  | 25 (≈ 66.2 µM) | CC(C)Cc1ccc(C(C)c2nnc3sc(Nc4ccccc4)nn23)cc1 (stereo not drawn) | 68.2 |  | Activity [13]: 5.12 nmol; Activity [2]: inactive; UI [14]: 0.667 |
